From ChEMBL document CHEMBL4406804, “Discovery of a Potent Steroidal Glucocorticoid Receptor Antagonist with Enhanced Selectivity against the Progesterone and Androgen Receptors (OP-3633)” (J Med Chem, 2019)
Active and inactive are the calls of the source. The rule behind the calls is not given here.

Columns and labels:
Format in all cases: cell-based
[1] = biological target: T1, Progesterone receptor (Homo sapiens, UniProt P06401); experiment: Antagonist activity at human progesterone receptor expressed in CHO-K1 cells harboring firefly luciferase gene after 20 hrs by One-Glo luciferase reporter gene assay
T1 sequence (P06401 whole entry): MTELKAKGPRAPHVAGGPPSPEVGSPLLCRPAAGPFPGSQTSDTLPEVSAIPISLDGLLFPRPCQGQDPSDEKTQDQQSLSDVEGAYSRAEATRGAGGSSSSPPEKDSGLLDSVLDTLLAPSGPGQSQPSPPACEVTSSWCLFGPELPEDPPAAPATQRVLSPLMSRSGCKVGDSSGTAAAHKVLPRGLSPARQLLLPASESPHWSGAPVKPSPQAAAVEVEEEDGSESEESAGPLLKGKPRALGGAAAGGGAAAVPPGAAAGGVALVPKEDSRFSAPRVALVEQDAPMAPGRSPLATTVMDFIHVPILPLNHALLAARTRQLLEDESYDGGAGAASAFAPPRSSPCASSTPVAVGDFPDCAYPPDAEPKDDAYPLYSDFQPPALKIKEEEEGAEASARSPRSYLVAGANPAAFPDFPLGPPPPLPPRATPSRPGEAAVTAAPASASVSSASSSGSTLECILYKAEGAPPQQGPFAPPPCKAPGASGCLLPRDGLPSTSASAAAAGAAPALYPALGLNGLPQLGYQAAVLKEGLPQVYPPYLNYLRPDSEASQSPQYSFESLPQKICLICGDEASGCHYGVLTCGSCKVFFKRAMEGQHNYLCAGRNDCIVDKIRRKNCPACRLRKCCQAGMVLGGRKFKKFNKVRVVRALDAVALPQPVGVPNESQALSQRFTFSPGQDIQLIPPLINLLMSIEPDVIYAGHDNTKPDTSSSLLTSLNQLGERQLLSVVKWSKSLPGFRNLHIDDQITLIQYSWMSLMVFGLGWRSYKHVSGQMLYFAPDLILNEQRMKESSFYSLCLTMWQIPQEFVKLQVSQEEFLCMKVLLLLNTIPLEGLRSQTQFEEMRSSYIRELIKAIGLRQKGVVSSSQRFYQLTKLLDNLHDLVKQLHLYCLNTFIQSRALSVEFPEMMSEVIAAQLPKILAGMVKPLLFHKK
Method in brief: (§1)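 Cell-based luciferase reporter assays for GR, AR and PR, run in agonist and antagonist modes. Potency and Emax are averages of at least two determinations, reported with SD.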

[2] = biological target: T2, Androgen receptor (Homo sapiens, UniProt P10275); experiment: Agonist activity at human androgen receptor in human LNCAP cells harboring firefly luciferase gene after 20 hrs by One-Glo luciferase reporter gene assay
T2 sequence (P10275 whole entry): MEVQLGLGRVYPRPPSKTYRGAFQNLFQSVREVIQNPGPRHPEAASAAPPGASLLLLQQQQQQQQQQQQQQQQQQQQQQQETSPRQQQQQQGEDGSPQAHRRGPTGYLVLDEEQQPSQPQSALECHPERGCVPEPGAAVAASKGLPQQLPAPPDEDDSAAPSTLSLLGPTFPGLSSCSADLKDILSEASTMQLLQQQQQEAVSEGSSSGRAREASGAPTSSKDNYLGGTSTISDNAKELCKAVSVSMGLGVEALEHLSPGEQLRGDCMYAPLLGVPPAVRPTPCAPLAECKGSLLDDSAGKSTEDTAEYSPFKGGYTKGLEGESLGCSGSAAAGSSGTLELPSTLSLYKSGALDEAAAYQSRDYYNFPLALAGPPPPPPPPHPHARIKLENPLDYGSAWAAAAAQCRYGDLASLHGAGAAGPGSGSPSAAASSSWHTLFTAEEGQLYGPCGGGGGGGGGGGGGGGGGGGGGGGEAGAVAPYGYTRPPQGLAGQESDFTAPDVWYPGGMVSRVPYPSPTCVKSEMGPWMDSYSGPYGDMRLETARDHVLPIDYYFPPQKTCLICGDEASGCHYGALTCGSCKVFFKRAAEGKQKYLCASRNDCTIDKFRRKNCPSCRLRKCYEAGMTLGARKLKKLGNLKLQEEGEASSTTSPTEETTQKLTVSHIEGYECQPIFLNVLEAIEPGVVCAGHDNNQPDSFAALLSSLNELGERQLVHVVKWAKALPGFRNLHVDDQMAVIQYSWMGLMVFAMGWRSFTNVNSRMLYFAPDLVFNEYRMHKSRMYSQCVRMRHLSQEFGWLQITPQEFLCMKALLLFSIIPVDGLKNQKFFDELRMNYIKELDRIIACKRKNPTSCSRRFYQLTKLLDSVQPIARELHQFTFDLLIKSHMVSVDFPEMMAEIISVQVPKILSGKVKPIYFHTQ

[3] = biological target: T3, Glucocorticoid receptor (Homo sapiens) (UniProt P04150); experiment: Antagonist activity at human glucocorticoid receptor expressed in CHO-K1 cells harboring firefly luciferase gene assessed as inhibition of glucocorticoid receptor activity at 0.01 to 10000 nM after 20 hrs by One-Glo luciferase reporter gene assay relative to mifepristone; design: scale not given: the % may be the effect or the level left; method in brief: as §1
T3 sequence (whole entry): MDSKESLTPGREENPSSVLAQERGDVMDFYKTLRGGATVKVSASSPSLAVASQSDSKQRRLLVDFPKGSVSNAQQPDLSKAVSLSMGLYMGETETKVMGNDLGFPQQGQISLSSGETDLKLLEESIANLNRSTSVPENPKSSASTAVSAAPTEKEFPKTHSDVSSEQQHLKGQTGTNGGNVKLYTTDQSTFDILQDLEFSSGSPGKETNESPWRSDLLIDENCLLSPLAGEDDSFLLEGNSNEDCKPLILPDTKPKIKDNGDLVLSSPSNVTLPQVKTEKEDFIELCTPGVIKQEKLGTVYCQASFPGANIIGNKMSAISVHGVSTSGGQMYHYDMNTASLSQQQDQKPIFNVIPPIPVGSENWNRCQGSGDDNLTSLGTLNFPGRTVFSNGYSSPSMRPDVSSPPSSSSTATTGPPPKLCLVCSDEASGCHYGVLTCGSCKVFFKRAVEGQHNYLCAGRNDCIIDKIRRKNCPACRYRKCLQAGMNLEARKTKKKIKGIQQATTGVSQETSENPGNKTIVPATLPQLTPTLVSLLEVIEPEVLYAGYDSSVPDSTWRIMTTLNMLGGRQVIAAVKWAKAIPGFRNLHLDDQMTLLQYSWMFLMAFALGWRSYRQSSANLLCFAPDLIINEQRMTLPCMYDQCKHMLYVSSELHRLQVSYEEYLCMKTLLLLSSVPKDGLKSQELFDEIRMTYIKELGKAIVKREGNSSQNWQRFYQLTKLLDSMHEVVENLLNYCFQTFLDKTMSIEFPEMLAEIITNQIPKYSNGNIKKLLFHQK

[4] = biological target: T2, Androgen receptor; experiment: Antagonist activity at human androgen receptor in human LNCAP cells harboring firefly luciferase gene after 20 hrs by One-Glo luciferase reporter gene assay; method in brief: as §1
[5] = biological target: T4, Glucocorticoid receptor (Homo sapiens, UniProt P04150); experiment: Antagonist activity at human glucocorticoid receptor expressed in CHO-K1 cells harboring firefly luciferase gene after 20 hrs by One-Glo luciferase reporter gene assay
T4 sequence (P04150 whole entry): T3 sequence (whole entry)

[6] = biological target: T2, Androgen receptor; experiment: Agonist activity at human androgen receptor in human LNCAP cells harboring firefly luciferase gene after 20 hrs by One-Glo luciferase reporter gene assay relative to mifepristone; method in brief: as §1
[7] = species: Homo sapiens; experiment: Selectivity ratio, ratio of IC50 for human androgen receptor in human LNCAP cells to IC50 for human glucocorticoid receptor expressed in CHO-K1 cells harboring firefly luciferase gene
[8] = biological target: T5, Progesterone receptor (Homo sapiens) (UniProt P06401); experiment: Agonist activity at human progesterone receptor expressed in CHO-K1 cells harboring firefly luciferase gene after 20 hrs by One-Glo luciferase reporter gene assay; method in brief: as §1
T5 sequence (whole entry): T1 sequence (P06401 whole entry)

Row | Compound | IC50 [1] | EC50 [2] | Activity [3] | IC50 [4] | IC50 [5] | Emax at 20 h [6] | Ratio [7] | agonist activity [8]
1 | CC(C)(C)C#C[C@]1(O)CC[C@H]2[C@@H]3CCC4=CC(=O)CC[C@@H]4[C@H]3[C@@H](c3ccc(N4CCN(S(C)(=O)=O)CC4)cc3)C[C@@]21C | 4.6 nM | > 2500 nM | 100% | 359 nM | 12.2 nM | 18.1% | 10 to 30 | inactive
2 | CC#C[C@]1(O)CC[C@H]2[C@@H]3CCC4=CC(=O)CC[C@]4(C)[C@H]3[C@@H](c3ccc(N(C)C(C)C)cc3)C[C@@]21C | 527 nM | 1140 nM | – | 2250 nM | 20.6 nM | 55.9% | – | inactive
3 | CC#C[C@]1(O)CC[C@H]2[C@@H]3CCC4=CC(=O)CC[C@]4(C)[C@H]3[C@@H](c3ccc(N(C)CCOC)cc3)C[C@@]21C | 1640 nM | > 2500 nM | – | 1300 nM | 52.1 nM | 20% | – | inactive
4 | CC#C[C@]1(O)CC[C@H]2[C@@H]3CCC4=CC(=O)CC[C@]4(C)[C@H]3[C@@H](c3ccc(-n4cccc4)cc3)C[C@@]21C | 523 nM | > 2500 nM | – | 354 nM | 52.2 nM | 16.5% | – | inactive
5 | CCC#C[C@]1(O)CC[C@H]2[C@@H]3CCC4=CC(=O)CC[C@]4(C)[C@H]3[C@@H](c3ccc(N(C)C)cc3)C[C@@]21C | 1550 nM | > 2500 nM | – | 2960 nM | 73.7 nM | 13.2% | – | inactive
6 | CC(C)C#C[C@]1(O)CC[C@H]2[C@@H]3CCC4=CC(=O)CC[C@]4(C)[C@H]3[C@@H](c3ccc(N(C)C)cc3)C[C@@]21C | 2080 nM | > 2500 nM | – | > 5000 nM | 62 nM | 8.3% | – | inactive
7 | CN(C)c1ccc([C@H]2C[C@@]3(C)[C@@H](CC[C@@]3(O)C#CC(F)(F)F)[C@@H]3CCC4=CC(=O)CC[C@]4(C)[C@H]32)cc1 | 910 nM | > 2500 nM | – | 642 nM | 47.2 nM | 7.3% | – | inactive
8 | COCC#C[C@]1(O)CC[C@H]2[C@@H]3CCC4=CC(=O)CC[C@]4(C)[C@H]3[C@@H](c3ccc(N(C)C)cc3)C[C@@]21C | 4240 nM | > 2500 nM | – | > 5000 nM | 116 nM | 17.5% | – | inactive
9 | CCC(C)(C)C#C[C@]1(O)CC[C@H]2[C@@H]3CCC4=CC(=O)CC[C@@H]4[C@H]3[C@@H](c3ccc(N(C)C)cc3)C[C@@]21C | 21.1 nM | > 2500 nM | – | 175 nM | 12.7 nM | 7.3% | 10 to 30 | inactive
10 | CN1CCN(c2ccc([C@H]3C[C@@]4(C)[C@@H](CC[C@@]4(O)C#CC(C)(C)C)[C@@H]4CCC5=CC(=O)CC[C@@H]5[C@H]43)cc2)CC1 | 25.4 nM | > 2500 nM | – | 1010 nM | 35.8 nM | 7.9% | 10 to 30 | inactive
11 | CC#C[C@]1(O)CC[C@H]2[C@@H]3CCC4=CC(=O)CC[C@]4(C)[C@H]3[C@@H](c3ccc(OC)cc3)C[C@@]21C | 1690 nM | > 2500 nM | – | 561 nM | 58.3 nM | 14.1% | – | inactive
12 | CC#C[C@]1(O)CC[C@H]2[C@@H]3CCC4=CC(=O)CC[C@]4(C)[C@H]3[C@@H](c3ccc(N4CCCC4)cc3)C[C@@]21C | 4070 nM | > 2500 nM | – | 3150 nM | 57.9 nM | 10.6% | – | inactive
13 | CCN(CC)c1ccc([C@H]2C[C@@]3(C)[C@@H](CC[C@@]3(O)C#CC(C)(C)C)[C@@H]3CCC4=CC(=O)CC[C@@H]4[C@H]32)cc1 | 6 nM | > 2500 nM | – | 263 nM | 13.9 nM | 9.4% | 10 to 30 | inactive
14 | CN(C)c1ccc([C@H]2C[C@@]3(C)[C@@H](CC[C@@]3(O)C#CC(C)(C)C)[C@@H]3CCC4=CC(=O)CC[C@@H]4[C@H]32)cc1 | 3.4 nM | – | 100% | 165 nM | – | – | 10 to 30 | inactive
15 | CC#C[C@]1(O)CC[C@H]2[C@@H]3CCC4=CC(=O)CC[C@]4(C)[C@H]3[C@@H](OCc3ccc(Cl)cc3)C[C@@]21C | 8.2 nM | 1890 nM | – | 85 nM | 17.6 nM | 47.8% | – | inactive
